{"source": "paper PMC3224645", "about": "(Purinergic Signalling, 2011)", "key": {"LNCaP cells": {"system": "LNCaP cells", "experiment": "LNCaP proliferation with IPA in the presence of A3R antagonist MRS1523", "format": "cell-based, human"}, "hA3R [1]": {"target": "T1, hA3R (Homo sapiens, UniProt P0DMS8)", "T1 sequence (P0DMS8 1-318)": "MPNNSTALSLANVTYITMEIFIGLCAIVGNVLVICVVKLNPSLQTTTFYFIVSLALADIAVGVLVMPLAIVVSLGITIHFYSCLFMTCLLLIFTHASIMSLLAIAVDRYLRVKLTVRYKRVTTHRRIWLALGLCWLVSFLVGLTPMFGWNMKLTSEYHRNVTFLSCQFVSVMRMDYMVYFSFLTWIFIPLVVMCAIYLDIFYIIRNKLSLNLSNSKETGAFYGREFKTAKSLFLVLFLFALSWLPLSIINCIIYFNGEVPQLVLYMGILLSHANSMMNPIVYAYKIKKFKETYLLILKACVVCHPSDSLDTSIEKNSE", "conditions": "cited from earlier work"}, "[2]": {"system": "breast cancer cell lines lacking A3R mRNA", "conditions": "concentrations between 10 and 100 μM (500 μM for adenosine); cited from earlier work"}, "rat A3R": {"target": "T2, rat A3R (Rattus norvegicus, UniProt P28647)", "T2 sequence (P28647 1-320)": "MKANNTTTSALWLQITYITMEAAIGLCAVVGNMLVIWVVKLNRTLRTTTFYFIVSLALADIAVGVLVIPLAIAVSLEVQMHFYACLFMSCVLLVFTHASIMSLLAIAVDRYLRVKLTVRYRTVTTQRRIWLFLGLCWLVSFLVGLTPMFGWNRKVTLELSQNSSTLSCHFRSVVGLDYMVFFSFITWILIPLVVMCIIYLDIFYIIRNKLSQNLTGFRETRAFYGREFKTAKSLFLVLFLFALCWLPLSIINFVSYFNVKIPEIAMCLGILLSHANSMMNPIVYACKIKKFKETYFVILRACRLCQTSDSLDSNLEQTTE", "experiment": "Radioligand binding, [125I]-AB-MECA displacement on RBL-2H3 cell membranes"}, "[3]": {"conditions": "in the first 4 h, mostly in metabolized form; cited from earlier work"}, "[4]": {"conditions": "phase I clinical studies; cited from earlier work"}, "hA3R [5]": {"target": "T1, hA3R", "experiment": "cAMP accumulation assay", "format": "cell-based"}, "[6]": {"system": "N1S1 (rat hepatocellular carcinoma) cells", "experiment": "[3H]-thymidine incorporation proliferation assay, N1S1", "format": "cell-based", "in_short": "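N1S1 rat hepatoma cells, not serum-starved, were assayed in growth medium (RPMI 1640, 10% FBS, 2 mM L-glutamine, penicillin/streptomycin) at 1.5 × 10^4 cells/ml. […] Assays ran 24 h, or 48 h for experiments with EHNA (10 μM). [3H]-thymidine (1 μCi) was pulsed for the last 18 h, then cells were harvested and scintillation-counted.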"}, "[7]": {"system": "LNCaP (human prostate carcinoma) cells", "experiment": "[3H]-thymidine incorporation proliferation assay, LNCaP", "format": "cell-based", "conditions": "for effect on LNCaP proliferation: 24 h", "in_short": "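LNCaP cells were kept in RPMI 1640 with 10% FBS, then serum-starved for 18 h and assayed as monolayers in RPMI with 1% FBS at 1.5 × 10^4 cells/ml. […] Assays ran 24 h, or 48 h for experiments with EHNA (10 μM). [3H]-thymidine (1 μCi) was added for the last 18 h, then cells were harvested and counted. Three experiments in triplicate.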"}, "HL-60": {"system": "HL-60", "conditions": "30 μM, in the presence of MRS1523 (10 μM) or MRS1220 (5 μM); cited from earlier work"}, "MOLT-4": {"system": "MOLT-4", "conditions": "30 μM, in the presence of MRS1523 (10 μM) or MRS1220 (5 μM); cited from earlier work"}}}
{"smiles": "CCCOC(=O)c1c(-c2ccccc2)nc(CC)c(C(=O)SCC)c1CCC", "note": "[MRS1523]", "values": [{"measurement": "blockade of the antiproliferative effect of IPA on LNCaP", "setting": "LNCaP cells; IPA 1 μM, MRS1523 0.01–1 μM", "value": "small, although still significant at higher concentrations"}, {"measurement": "blockade of the antiproliferative effect of IPA on LNCaP", "setting": "LNCaP cells; IPA 10 μM, MRS1523 0.01–1 μM", "value": "no effect"}, {"measurement": "blockade of the antiproliferative effect of IPA on LNCaP", "setting": "LNCaP cells; MRS1523 0.1 and 1 μM, IPA 0.01 and 0.1 μM", "value": "prevented the antiproliferative effect"}, {"measurement": "affinity for the hA3R compared to IPA", "setting": "hA3R [1]", "value": "approximately sixfold higher"}]}
{"smiles": "Nc1ncnc2c1ncn2[C@@H]1O[C@H](CO)C[C@H]1O", "note": "[3′-deoxyadenosine]", "values": [{"measurement": "antiproliferative effect on breast cancer cell lines lacking A3R mRNA", "setting": "[2]", "value": "had antiproliferative effects"}]}
{"smiles": "CC(C)=CCNc1ncnc2c1ncn2[C@@H]1O[C@H](CO)[C@@H](O)[C@H]1O", "note": "[1b, N^6-(2-isopentenyl)-adenosine]", "values": [{"measurement": "Ki", "setting": "rat A3R", "value": "4.69 ± 0.2", "unit": "µM"}, {"measurement": "fraction excreted in urine", "setting": "[3]", "value": "more than 50%"}]}
{"smiles": "CNC(=O)[C@H]1O[C@@H](n2cnc3c(NCc4cccc(I)c4)ncnc32)[C@H](O)[C@@H]1O", "note": "[IB-MECA]", "values": [{"measurement": "tolerability", "setting": "[4]", "value": "tolerated very well"}, {"measurement": "antiproliferative effect on breast cancer cell lines lacking A3R mRNA", "setting": "[2]", "value": "had antiproliferative effects"}]}
{"smiles": "COc1ccccc1NC(=O)Nc1nc(-c2cccnc2)nc2ccccc12", "note": "[VUF5574]", "values": [{"measurement": "inhibition by the antagonist of cAMP modulation by adenosine, IPA and Cl-IB-MECA", "setting": "hA3R [5]; agonists 10 μM, VUF5574 1 μM or 10 μM", "value": "largely and significantly inhibited"}]}
{"smiles": "Nc1ncnc2c1ncn2[C@@H]1O[C@H](CO)[C@@H](O)[C@H]1O", "note": "[1a, Adenosine]", "values": [{"measurement": "antiproliferative effect on breast cancer cell lines lacking A3R mRNA", "setting": "[2]", "value": "had antiproliferative effects"}, {"measurement": "effect on N1S1 proliferation", "setting": "[6]; 25 μM", "value": "only a modest effect"}, {"measurement": "effect on N1S1 proliferation in the presence of EHNA", "setting": "[6]; adenosine 25 μM + EHNA 10 μM", "value": "almost full growth inhibition"}, {"measurement": "effect on LNCaP proliferation", "setting": "[7]; 25 μM", "value": "no effect"}, {"measurement": "effect of EHNA on the adenosine effect in LNCaP", "setting": "[7]; adenosine 25 μM + EHNA 10 μM, data not shown", "value": "did not increase the adenosine effect"}, {"measurement": "effect of ADA on the agonist's inhibition of cAMP production", "setting": "hA3R [5]; agonist 10 μM + ADA 0.8 IU/ml", "value": "abolished the effect"}, {"measurement": "inhibition of forskolin-stimulated cAMP production", "setting": "hA3R [5]; agonist at 10 μM", "value": "inhibited cAMP production to a similar extent"}]}
{"smiles": "CCCCCC[C@@H]([C@@H](C)O)n1cnc2c(N)ncnc21", "note": "(racemic) [EHNA]", "values": [{"measurement": "basal growth inhibition of N1S1 cells", "setting": "[6]; EHNA 10 μM alone, without adenosine", "value": 22, "unit": "%"}]}
{"smiles": "Nc1nc(Cl)nc2c1ncn2[C@@H]1O[C@H](CO)[C@@H](O)[C@H]1O", "note": "[2-chloro-adenosine]", "values": [{"measurement": "antiproliferative effect on breast cancer cell lines lacking A3R mRNA", "setting": "[2]", "value": "had antiproliferative effects"}]}
{"smiles": "CNC(=O)[C@H]1O[C@@H](n2cnc3c(NCc4cccc(I)c4)nc(Cl)nc32)[C@H](O)[C@@H]1O", "note": "[Cl-IB-MECA, 2-chloro-N ^6-(3-iodobenzyl)adenosine-5′-N-methylcarboxamide]", "values": [{"measurement": "growth of HL-60", "setting": "HL-60", "value": "inhibited growth"}, {"measurement": "antiproliferative effect on breast cancer cell lines lacking A3R mRNA", "setting": "[2]", "value": "had antiproliferative effects"}, {"measurement": "effect on N1S1 proliferation", "setting": "[6]; 0.01–10 μM, 24 h", "value": "inhibited proliferation"}, {"measurement": "effect on LNCaP proliferation", "setting": "[7]; 0.01–10 μM", "value": "inhibited proliferation"}, {"measurement": "growth of MOLT-4", "setting": "MOLT-4", "value": "inhibited growth"}]}
